Source: ChEMBL document CHEMBL3407378, “Design, synthesis and biological evaluation of novel 7-alkylamino substituted benzo[a]phenazin derivatives as dual topoisomerase I/II inhibitors” (Eur J Med Chem, 2015)
Activity calls are given as the source filed them. The rule behind the calls is not given here.

Assays:
A549 = assay: Cytotoxicity against human A549 cells after 48 hrs by MTT assay; assay type: functional, cell-based; settings: A549, 48 h
Method in brief: (§1)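 Cells seeded 1 × 10^4 per well and incubated overnight, then given compound at 0–50 µM for 48 h. MTT added (20 µL of 5 mg/mL stock) for 4 h at 37 °C; formazan dissolved in DMSO, absorbance read at 570 nm. Triplicates; IC50 from mean OD versus concentration curves.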

HeLa = assay: Cytotoxicity against human HeLa cells after 48 hrs by MTT assay; assay type: functional, cell-based; method in brief: as §1
[1] = Cytotoxicity against human HL60 cells after 48 hrs by MTT assay; assay type: functional, cell-based; settings: HL-60, 48 h; method in brief: as §1
[2] = target: DNA topoisomerase 2-alpha (Homo sapiens) (UniProt P11388); assay: Inhibition of human Topo 2-mediated relaxation of supercoiled pBR322 plasmid at 25 to 50 uM after 30 mins by agarose gel electrophoresis
Chain of DNA topoisomerase 2-alpha (Homo sapiens) (P11388 whole entry, the tested form may be a part): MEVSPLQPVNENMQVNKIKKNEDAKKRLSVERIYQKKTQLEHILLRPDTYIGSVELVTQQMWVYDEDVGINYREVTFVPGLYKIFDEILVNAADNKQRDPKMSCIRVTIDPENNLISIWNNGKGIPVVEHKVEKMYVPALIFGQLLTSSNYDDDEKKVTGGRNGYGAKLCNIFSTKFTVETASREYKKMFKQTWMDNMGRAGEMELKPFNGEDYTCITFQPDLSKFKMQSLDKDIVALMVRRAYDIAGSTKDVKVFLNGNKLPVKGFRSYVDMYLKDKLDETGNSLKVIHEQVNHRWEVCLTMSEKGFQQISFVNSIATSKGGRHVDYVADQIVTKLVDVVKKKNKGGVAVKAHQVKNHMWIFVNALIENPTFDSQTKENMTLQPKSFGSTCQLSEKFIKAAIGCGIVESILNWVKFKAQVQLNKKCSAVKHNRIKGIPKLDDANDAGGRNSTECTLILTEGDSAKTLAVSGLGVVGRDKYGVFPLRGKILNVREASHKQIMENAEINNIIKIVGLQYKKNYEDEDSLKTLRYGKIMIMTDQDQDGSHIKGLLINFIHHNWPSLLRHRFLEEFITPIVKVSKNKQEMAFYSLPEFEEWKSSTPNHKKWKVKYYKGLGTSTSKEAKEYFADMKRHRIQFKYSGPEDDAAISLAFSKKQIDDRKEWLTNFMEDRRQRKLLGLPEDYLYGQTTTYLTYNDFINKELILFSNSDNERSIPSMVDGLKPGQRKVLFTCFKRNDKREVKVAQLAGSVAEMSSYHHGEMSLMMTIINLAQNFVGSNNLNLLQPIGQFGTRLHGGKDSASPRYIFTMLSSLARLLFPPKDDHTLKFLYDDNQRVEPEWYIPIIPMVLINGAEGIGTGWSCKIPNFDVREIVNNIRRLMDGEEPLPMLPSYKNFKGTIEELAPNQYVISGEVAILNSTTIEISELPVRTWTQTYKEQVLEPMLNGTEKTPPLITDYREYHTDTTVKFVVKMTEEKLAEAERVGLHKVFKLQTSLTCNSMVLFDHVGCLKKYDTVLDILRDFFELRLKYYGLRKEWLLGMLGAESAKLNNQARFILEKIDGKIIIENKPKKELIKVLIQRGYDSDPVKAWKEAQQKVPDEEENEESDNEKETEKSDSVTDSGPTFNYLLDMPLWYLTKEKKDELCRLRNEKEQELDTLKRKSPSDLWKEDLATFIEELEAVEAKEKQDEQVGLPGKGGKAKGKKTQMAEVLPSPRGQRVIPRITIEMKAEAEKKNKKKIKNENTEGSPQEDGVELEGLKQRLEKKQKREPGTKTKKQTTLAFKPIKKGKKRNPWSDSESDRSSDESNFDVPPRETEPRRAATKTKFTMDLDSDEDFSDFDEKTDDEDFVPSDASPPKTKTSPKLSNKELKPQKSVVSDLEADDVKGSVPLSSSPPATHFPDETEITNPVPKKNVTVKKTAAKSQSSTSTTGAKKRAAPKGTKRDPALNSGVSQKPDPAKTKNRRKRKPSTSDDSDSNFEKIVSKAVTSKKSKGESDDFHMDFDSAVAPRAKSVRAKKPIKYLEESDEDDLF

K562 = assay: Cytotoxicity against human K562 cells after 48 hrs by MTT assay; assay type: functional, cell-based; settings: K562, 48 h; method in brief: as §1
[3] = target: T1, DNA topoisomerase 1 (Homo sapiens) (UniProt P11387); assay: Inhibition of Topo 1 (unknown origin)-mediated relaxation of supercoiled pBR322 plasmid at 25 uM after 30 mins by agarose gel electrophoresis
T1 sequence (whole entry): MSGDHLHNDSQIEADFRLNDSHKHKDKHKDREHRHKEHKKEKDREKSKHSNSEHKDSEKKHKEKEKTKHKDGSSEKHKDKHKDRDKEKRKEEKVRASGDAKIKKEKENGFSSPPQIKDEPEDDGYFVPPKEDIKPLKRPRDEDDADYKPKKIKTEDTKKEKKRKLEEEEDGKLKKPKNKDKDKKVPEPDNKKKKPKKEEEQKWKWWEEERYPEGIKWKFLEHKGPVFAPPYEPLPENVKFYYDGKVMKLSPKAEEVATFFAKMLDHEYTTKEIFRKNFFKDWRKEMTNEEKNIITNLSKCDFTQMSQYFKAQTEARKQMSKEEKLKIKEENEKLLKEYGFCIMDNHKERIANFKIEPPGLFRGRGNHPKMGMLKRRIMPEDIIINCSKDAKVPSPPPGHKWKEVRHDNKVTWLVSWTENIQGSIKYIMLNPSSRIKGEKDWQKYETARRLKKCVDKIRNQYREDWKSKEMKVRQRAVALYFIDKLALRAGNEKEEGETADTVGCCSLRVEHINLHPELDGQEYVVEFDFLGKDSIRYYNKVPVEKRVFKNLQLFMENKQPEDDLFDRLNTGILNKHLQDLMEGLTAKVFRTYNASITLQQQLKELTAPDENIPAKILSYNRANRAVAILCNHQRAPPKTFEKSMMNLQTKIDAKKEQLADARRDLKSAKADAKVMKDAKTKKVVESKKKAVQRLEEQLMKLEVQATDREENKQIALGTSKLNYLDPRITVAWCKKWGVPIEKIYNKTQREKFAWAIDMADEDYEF
Method in brief: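 Topo I with supercoiled pBR322 and compound, 30 min at 37 °C. Stopped with SDS/bromophenol blue/glycerol dye; run on 1% agarose gel in TAE for 1 h and stained with Gel Red.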

[4] = target: DNA topoisomerase 2-alpha (Homo sapiens) (UniProt P11388); assay: Inhibition of human Topo 2-mediated relaxation of supercoiled pBR322 plasmid at 25 uM after 30 mins by agarose gel electrophoresis
[5] = target: DNA topoisomerase 2-alpha (Homo sapiens) (UniProt P11388); assay: Inhibition of human Topo 2 ATPase domain expressed in yeast BCY123 strain at 25 uM after 1 hr by nonisotopic malachite green assay
Method in brief: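 Human Topo II ATPase domain overexpressed in yeast BCY123 and purified. Assay buffer: 100 mM Tris-HCl pH 7.4, 20 mM KCl, 6 mM MgCl2. Reaction of 25 µL with compound, started with 1 mM ATP, 1 h at 37 °C. Phosphate detected with malachite green at OD620. No-enzyme background set as 100% inhibition and enzyme-only as 0%.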

[6] = target: T2, DNA topoisomerase (Bos taurus) (UniProt A0JN73); assay: Induction of calf thymus Topo 1-pBR322 DNA cleavage complex formation assessed as nicked DNA formation after 30 mins by agarose gel electrophoresis
T2 sequence (whole entry): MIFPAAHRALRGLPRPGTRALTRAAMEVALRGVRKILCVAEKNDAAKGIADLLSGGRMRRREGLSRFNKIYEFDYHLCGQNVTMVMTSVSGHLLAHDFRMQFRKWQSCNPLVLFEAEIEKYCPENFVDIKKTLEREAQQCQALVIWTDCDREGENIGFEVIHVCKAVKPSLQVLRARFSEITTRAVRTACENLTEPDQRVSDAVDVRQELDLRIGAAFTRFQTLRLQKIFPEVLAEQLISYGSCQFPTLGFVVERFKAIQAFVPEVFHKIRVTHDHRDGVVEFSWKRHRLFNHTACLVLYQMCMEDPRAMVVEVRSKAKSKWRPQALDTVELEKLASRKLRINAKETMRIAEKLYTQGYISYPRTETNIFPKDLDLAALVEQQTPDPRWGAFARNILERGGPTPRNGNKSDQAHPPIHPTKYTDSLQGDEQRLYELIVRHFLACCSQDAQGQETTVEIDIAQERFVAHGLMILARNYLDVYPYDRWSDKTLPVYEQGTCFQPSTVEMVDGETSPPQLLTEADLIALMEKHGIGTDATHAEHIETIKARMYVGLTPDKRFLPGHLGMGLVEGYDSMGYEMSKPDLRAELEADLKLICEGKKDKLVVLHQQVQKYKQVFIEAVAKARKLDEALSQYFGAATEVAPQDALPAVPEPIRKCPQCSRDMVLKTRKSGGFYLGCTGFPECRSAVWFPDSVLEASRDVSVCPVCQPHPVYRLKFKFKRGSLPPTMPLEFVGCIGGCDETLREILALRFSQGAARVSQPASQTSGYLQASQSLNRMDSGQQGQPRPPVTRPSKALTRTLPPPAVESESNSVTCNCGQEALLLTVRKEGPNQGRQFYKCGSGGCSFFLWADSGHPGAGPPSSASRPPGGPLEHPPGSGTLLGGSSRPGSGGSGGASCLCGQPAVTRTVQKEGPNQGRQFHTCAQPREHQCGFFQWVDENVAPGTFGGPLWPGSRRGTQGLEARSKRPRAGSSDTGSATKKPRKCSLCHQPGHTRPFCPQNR
Method in brief: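 Calf thymus Topo I (10 units) with 0.1 µg supercoiled pBR322 and 0.5–50 µM compound in Topo I buffer (pH 7.5) for […]. Complexes trapped with SDS then NaEDTA, followed by proteinase K for 30 min at 45 °C. Samples run on 1% agarose gel containing 0.5 µg/mL ethidium bromide. Nicked DNA quantified by optical density.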

[7] = target: T1, DNA topoisomerase 1 (Homo sapiens); assay: Induction of Topo 1-DNA cleavage complex formation in human HL60 cells after 1 hr by ICE assay; assay type: cell-based; settings: HL-60
Method in brief: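 Mid-log phase HL-60 cells exposed to 2, 5 or 10 µM compound (DMSO vehicle 1.0% v/v) for 1 h, then lysed in DNAzol. DNA was ethanol-precipitated, redissolved and quantified. 2 µg DNA in 25 mM NaH2PO4 pH 6.5 was blotted onto nitrocellulose. Covalent Topo I was probed with rabbit anti-human Topo I (1:1000) and HRP secondary (1:3000), read by chemiluminescence.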

| SMILES | IC50 (A549) [µM] | IC50 (HeLa) [µM] | IC50 [1] [µM] | Topo 2 inhibition (active/not active) [2] | IC50 (K562) [µM] | Topo I relaxation inhibition (active/not active) [3] | Topo 2 inhibition (active/not active) [4] | inhibition [5] [%] | Activity [6] | Activity [7] |
| --- | --- | --- | --- | --- | --- | --- | --- | --- | --- | --- |
| CCCn1c2cc(=O)c3ccccc3c-2nc2ccccc21 | > 50 | > 50 | 32.1 | inactive | > 40 |  |  |  |  |  |
| CN(C)CCn1c2cc(=O)c3ccccc3c-2nc2ccccc21 | 22.3 | 9.91 | 0.31 | Active | 24.6 | Active |  |  |  |  |
| O=c1cc2n(CCCN3CCCCC3)c3ccccc3nc-2c2ccccc12 | 33 | 27.4 | 0.52 | Active | 10.3 | inactive |  |  |  |  |
| O=c1cc2n(CCCN3CCOCC3)c3ccccc3nc-2c2ccccc12 | 45.4 | > 50 | 1.28 |  | 25.2 |  |  |  |  |  |
| CCN(CC)CCn1c2cc(=O)c3ccccc3c-2nc2ccccc21 | 29.2 | 25.4 | 0.31 |  | 25.6 |  |  |  |  |  |
| O=c1cc2n(CCCN3CCCCC3)c3ncccc3nc-2c2ccccc12 | 19.9 | 20.4 | 0.63 |  | 38.4 | inactive | inactive |  |  |  |
| COc1ccc2c(=O)cc3n(CCCN(C)C)c4ccccc4nc-3c2c1 | 33 | 29.9 | 0.22 |  | 7.13 | Active | Active |  |  |  |
| CN(C)CCCn1c2cc(=O)c3ccccc3c-2nc2ccccc21 | 13.5 | 8.41 | 0.21 | Active | 5.93 | Active |  |  |  |  |
| O=c1cc2n(CCCN3CCCC3)c3ccccc3nc-2c2ccccc12 | 35.7 | 30.3 | 0.22 |  | 25.2 |  |  |  |  |  |
| CCN(CC)CCCn1c2cc(=O)c3ccccc3c-2nc2ccccc21 | 37.4 | 44.5 | 1.5 |  | 24.8 |  |  |  |  |  |
| O=C1C=CC(=O)c2ccccc21 |  |  |  |  |  |  |  | 56 |  |  |
| CN1CCN(CCCn2c3cc(=O)c4ccccc4c-3nc3ccccc32)CC1 | 23.6 | 26.7 | 1.22 |  | 24 |  |  |  |  |  |
| COc1ccc2c3nc4ccccc4n(CCN(C)C)c-3cc(=O)c2c1 | 38.5 | 18.9 | 2.85 |  | 18.4 |  |  |  |  |  |
| O=c1cc2n(CCN3CCCCC3)c3ccccc3nc-2c2ccccc12 | 37.3 | 32 | 0.93 | Active | 25.2 | inactive |  |  |  |  |
| COc1ccc2nc3c4ccccc4c(=O)cc-3n(CCCN(C)C)c2c1 | 30.5 | 5.51 | 0.18 |  | 5.53 | Active |  |  |  |  |
| CC[C@@]1(O)C(=O)OCc2c1cc1n(c2=O)Cc2cc3ccccc3nc2-1 [CAMPTOTHECIN] | 26.4 | 11.6 | 0.07 |  | 5.37 |  |  |  | Dose-dependent effect | Dose-dependent effect |
| CCN(CC)CCCn1c2cc(=O)c3cc(OC)ccc3c-2nc2ccccc21 | 22.9 | 25.9 | 0.23 |  | 22 | inactive |  |  |  |  |
| O=c1cc2n(CCN3CCOCC3)c3ccccc3nc-2c2ccccc12 | > 50 | > 50 | 6.91 |  | > 40 |  |  |  |  |  |
| CCN(CC)CCCCn1c2cc(=O)c3ccccc3c-2nc2ccccc21 | 18.9 | 29.4 | 0.22 |  | 26 |  |  |  |  |  |
| COc1ccc2c3nc4ccccc4n(CCCN(C)C)c-3cc(=O)c2c1 | 24.6 | 28.4 | 0.15 |  | 6.12 | inactive |  |  |  |  |
| COc1cc([C@@H]2c3cc4c(cc3[C@@H](O[C@@H]3O[C@@H]5CO[C@@H](C)O[C@H]5[C@H](O)[C@H]3O)[C@H]3COC(=O)[C@H]23)OCO4)cc(OC)c1O [ETOPOSIDE] | 8.91 | 0.54 | 0.06 |  | 1.64 |  |  |  |  |  |
| COc1ccc2c(c1)nc1c3ccccc3c(=O)cc-1n2CCCN(C)C | 25.9 | 24.9 | 0.96 |  | 20.2 | inactive |  |  |  |  |
| CN1CCN(CCn2c3cc(=O)c4ccccc4c-3nc3ccccc32)CC1 | 25.3 | 28.9 | 0.38 |  | 21.6 | Active |  |  |  |  |
| CN(C)CCCn1c2cc(=O)c3ccccc3c-2nc2cc(Cl)ccc21 | 38.4 | 29.6 | 1.08 |  | 20.4 |  |  |  |  |  |
| COc1ccc2c3nc4cc(Cl)ccc4n(CCCN(C)C)c-3cc(=O)c2c1 | 31.5 | 43 | 6.43 |  | 22.8 |  |  |  |  |  |
| CN(C)CCCn1c2cc(=O)c3ccccc3c-2nc2cccnc21 | 20.4 | 4.52 | 0.62 |  | 36.8 | inactive | inactive |  |  |  |
| COc1ccc2c(c1)nc1c3ccc(OC)cc3c(=O)cc-1n2CCCN(C)C | 34.5 | 6.52 | 0.65 |  | 22 | inactive |  |  |  |  |
